This is an account of results in paper PMC7379967 (The Febs Journal, 2018).

For this assay, the target named is human neutrophil proMMP‐9 (Homo sapiens, UniProt P14780). The assay is classed as biochemical. The conditions noted are these: zymography. The method in brief: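 Neutrophil proMMP-9 was incubated with recombinant human MMP-3 catalytic domain (enzyme/substrate 1/20), either alone or with galectin-3 (proMMP-9/galectin-3 1/10). Samples were taken at 0, 0.16, 0.5, 1, 2 and 3 h. Galectins were expressed in E. coli BL21-AI and affinity-purified on α-lactose agarose. Conversion to active MMP-9 was read by gelatin zymography, with recombinant proMMP-9 standard loaded as a reference.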
Chain of human neutrophil proMMP‐9 (P14780 20-707 limits assumed): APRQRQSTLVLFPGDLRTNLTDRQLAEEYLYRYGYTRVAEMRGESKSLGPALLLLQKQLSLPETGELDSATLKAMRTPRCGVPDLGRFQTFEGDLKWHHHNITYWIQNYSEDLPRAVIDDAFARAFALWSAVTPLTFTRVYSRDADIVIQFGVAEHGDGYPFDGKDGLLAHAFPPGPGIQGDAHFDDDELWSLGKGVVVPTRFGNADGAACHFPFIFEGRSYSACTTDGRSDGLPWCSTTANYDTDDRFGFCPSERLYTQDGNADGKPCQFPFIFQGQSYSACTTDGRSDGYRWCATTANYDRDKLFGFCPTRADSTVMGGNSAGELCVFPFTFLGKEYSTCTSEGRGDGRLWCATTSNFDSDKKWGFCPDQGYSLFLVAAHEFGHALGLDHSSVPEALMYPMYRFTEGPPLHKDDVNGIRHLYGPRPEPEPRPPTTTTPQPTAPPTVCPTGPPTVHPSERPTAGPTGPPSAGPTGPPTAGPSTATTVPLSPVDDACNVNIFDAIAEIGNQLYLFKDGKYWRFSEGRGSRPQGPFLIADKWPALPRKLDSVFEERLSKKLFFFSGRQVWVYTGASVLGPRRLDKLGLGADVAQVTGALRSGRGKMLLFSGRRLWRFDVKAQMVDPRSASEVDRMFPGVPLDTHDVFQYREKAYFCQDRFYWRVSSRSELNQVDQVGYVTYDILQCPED

In the case of “galectin‐3: human galectin‐3 (Met1‐Ile250) fused to C‐terminal tag SG(H)6SC, expressed in E. coli”, the “effect on stepwise activation of neutrophil proMMP‐9 by MMP‐3” value (cdMMP‐3 1/20, proMMP‐9/galectin‐3 1/10, 0-3 h, Fig. 9A) is listed as “reduced”. In addition, where the note is “overnight, proMMP‐9/galectin‐3 1/10, Fig. 9B”, the “effect on activation of neutrophil proMMP‐9 by MMP‐3, overnight incubation” value is listed as “prevented activation by MMP‐3”.
